Among the data in ChEMBL document CHEMBL5120972, “Small-Molecule Inhibitors of the MLL1 CXXC Domain, an Epigenetic Reader of DNA Methylation” (ACS Med Chem Lett, 2022) are IC50 values, retold here.

SMILES strings stand for the structures.

Assay [1] addresses T1, Lysine-specific demethylase 2A (Homo sapiens, UniProt Q9Y2K7).
T1 sequence (Q9Y2K7 whole entry): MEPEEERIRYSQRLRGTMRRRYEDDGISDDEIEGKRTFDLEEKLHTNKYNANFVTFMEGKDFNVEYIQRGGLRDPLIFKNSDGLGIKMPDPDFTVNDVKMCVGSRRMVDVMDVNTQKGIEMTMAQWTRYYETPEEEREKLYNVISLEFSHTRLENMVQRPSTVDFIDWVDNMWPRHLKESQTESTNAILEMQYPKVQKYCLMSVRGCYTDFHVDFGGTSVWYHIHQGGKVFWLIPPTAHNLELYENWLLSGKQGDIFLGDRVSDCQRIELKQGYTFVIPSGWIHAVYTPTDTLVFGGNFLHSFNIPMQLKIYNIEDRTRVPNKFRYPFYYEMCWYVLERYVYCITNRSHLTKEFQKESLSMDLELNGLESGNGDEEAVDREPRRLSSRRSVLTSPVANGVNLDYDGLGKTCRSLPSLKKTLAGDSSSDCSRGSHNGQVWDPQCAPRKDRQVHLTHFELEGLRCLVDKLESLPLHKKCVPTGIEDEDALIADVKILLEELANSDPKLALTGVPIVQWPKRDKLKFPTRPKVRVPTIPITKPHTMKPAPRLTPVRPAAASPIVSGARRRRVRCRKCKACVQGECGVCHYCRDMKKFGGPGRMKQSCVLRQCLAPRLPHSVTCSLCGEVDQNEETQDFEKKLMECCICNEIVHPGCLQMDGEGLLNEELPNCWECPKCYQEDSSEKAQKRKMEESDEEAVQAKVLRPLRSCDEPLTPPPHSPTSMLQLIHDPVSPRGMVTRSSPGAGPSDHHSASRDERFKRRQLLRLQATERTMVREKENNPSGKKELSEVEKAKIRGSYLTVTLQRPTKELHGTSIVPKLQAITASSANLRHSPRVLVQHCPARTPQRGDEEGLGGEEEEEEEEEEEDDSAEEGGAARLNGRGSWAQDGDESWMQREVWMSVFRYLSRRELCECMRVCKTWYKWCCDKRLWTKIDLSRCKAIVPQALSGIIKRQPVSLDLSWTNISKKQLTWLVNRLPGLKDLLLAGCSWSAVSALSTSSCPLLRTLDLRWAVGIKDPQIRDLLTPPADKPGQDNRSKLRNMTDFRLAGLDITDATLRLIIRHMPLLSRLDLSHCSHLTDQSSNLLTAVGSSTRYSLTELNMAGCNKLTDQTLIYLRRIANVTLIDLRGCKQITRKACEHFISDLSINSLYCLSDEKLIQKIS
As to the kind of experiment: Inhibition of GST-tagged human KDM2A (562 to 618 residues) expressed in Escherichia coli BL21 cells incubated for 30 mins by fluorescence polarization assay. In short, it runs like this: (§1)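 Competition fluorescence polarization assay. CXXC domain protein is held at 2× its own KD. All domains are expressed and purified by the same method. Standard deviations come from three separate measurements.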
For orientation: In fluorescence polarisation assays a small probe gives low polarisation when free and higher when bound to something large.

The target in assay [2] is T2, CXXC-type zinc finger protein 5 (Homo sapiens, UniProt Q7LFL8).
T2 sequence (Q7LFL8 whole entry): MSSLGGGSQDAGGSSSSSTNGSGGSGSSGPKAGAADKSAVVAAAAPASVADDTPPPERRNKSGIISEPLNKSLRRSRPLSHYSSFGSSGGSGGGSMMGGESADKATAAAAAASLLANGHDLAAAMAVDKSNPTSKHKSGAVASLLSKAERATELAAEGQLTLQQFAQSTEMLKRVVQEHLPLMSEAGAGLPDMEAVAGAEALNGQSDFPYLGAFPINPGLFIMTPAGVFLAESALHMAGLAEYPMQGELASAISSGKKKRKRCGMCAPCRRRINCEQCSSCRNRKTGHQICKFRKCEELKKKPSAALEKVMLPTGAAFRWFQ
As to the kind of experiment: Inhibition of GST-tagged human CXXC5 (255 to 305 residues) expressed in Escherichia coli BL21 cells incubated for 30 mins by fluorescence polarization assay. The essentials:
as §1

For the compound `C=CC(=O)N1CCC(C(=O)NS(=O)(=O)c2ccccc2)(c2ccccc2)CC1`, the IC50 was found to be 30 µM in assay [1] and 53 µM in assay [2].

For `C=CC(=O)N1CCC(C(=O)O)(c2ccc(OCC)cc2)CC1`, the IC50 in assay [1] is 4.2 µM; in assay [2], 16.2 µM.

`C=CC(=O)N1CCC(C(=O)O)(c2ccccc2)CC1`: the IC50 amounted to 3.9 µM in assay [1] and 4.8 µM in assay [2].

Consider `C=CC(=O)N1CCC(c2ccc(OCC)cc2)(c2nnn[nH]2)CC1`, for which the IC50 was determined as 36 µM in assay [1] and 131 µM in assay [2].

In the case of `C=CC(=O)N1CCC(c2ccccc2)(c2nnn[nH]2)CC1`, the IC50 amounted to 4.4 µM in assay [1] and 28 µM in assay [2].

Take `C=CC(=O)N1CCC(c2cccc(OCC)c2)(c2nnn[nH]2)CC1`: the values for the IC50 in assay [1] and in assay [2] were 7.4 µM and 40 µM, respectively.

As for `C=CC(=O)N1CCC(C(=O)O)(c2ccc(OC)cc2)CC1`, the IC50 amounted to 30 µM in assay [1] and 47 µM in assay [2].

As for `C=CC(=O)N1CCC(c2ccc(OC)cc2)(c2nnn[nH]2)CC1`, the values for the IC50 in assay [1] and in assay [2] were 16.4 µM and 56 µM, respectively.

Turning to `C=CC(=O)N1CCC(C(=O)O)(c2ccc(Cl)cc2)CC1`, the half-maximal inhibitory concentration (IC50) in assay [1] worked out at 33 µM; in assay [2], 53 µM.

The term IC50 denotes the concentration needed to halve the response being measured. A high value points to weaker potency.
